Legend:
K562 = assay: Cytotoxicity against human K562 cells after 48 hrs by EZ-CyTox enhanced cell viability assay; type: functional, cell-based; conditions: K562, 48 h
Procedure, shortened: (§1)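 Seeding densities: K562 3 × 10⁴, B16F10 3 × 10³, HL-60 1 × 10⁵, MDA-MB-231 5 × 10³ and Hep3B 5 × 10³ cells per well. Cells were exposed for 48 h to test compounds supplied as DMSO solutions. Viability was read with the EZ-CyTox enhanced cell viability kit as absorbance at 450 nm.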

[1] = Cytotoxicity against human Hep3B cells after 48 hrs by EZ-CyTox enhanced cell viability assay; type: functional, cell-based, Hep 3B2; procedure, shortened: as §1
B16-F10 = assay: Cytotoxicity against mouse B16F10 cells after 48 hrs by EZ-CyTox enhanced cell viability assay; type: functional, cell-based; conditions: B16-F10, 48 h; procedure, shortened: as §1
HL-60 = assay: Cytotoxicity against human HL60 cells after 48 hrs by EZ-CyTox enhanced cell viability assay; type: functional, cell-based; conditions: HL-60, 48 h; procedure, shortened: as §1
MDA-MB-231 = assay: Cytotoxicity against human MDA-MB-231 cells after 48 hrs by EZ-CyTox enhanced cell viability assay; type: functional, cell-based; conditions: MDA-MB-231, 48 h; procedure, shortened: as §1

Measured: IC50

CO[C@@H]1C(=O)Nc2ccc(/C=C/[C@]3(C)CCC(=O)[C@@H](C)C3)c(O)c2[C@@]1(O)c1ccccc1 [AFLAQUINOLONE A]
> 80 µM: all assays above

CO[C@@H]1C(=O)Nc2ccc(/C=C/[C@]3(C)CC[C@@H](O)[C@@H](C)C3)c(O)c2[C@@]1(O)c1ccccc1 [AFLAQUINOLONE B]
> 80 µM: all assays above

CO[C@@H]1C(=O)Nc2ccc(/C=C/[C@@]3(C)CCC(=O)[C@H](C)C3)c(O)c2[C@@]1(O)c1ccccc1 [AFLAQUINOLONE C]
> 80 µM: all assays above

CO[C@@H]1C(=O)Nc2cccc(O)c2[C@@]1(O)c1ccccc1 [AFLAQUINOLONE E]
> 80 µM: all assays above

O=C1Nc2ccccc2[C@@](O)(c2ccccc2)[C@@H]1O [AFLAQUINOLONE F]
> 80 µM: all assays above

O=C1Nc2ccccc2[C@@](O)(c2ccccc2)[C@H]1O [AFLAQUINOLONE G]
> 80 µM: all assays above

From ChEMBL document CHEMBL2021916, “Aflaquinolones A-G: secondary metabolites from marine and fungicolous isolates of Aspergillus spp” (J Nat Prod, 2012)
